Data: ChEMBL document CHEMBL2384943, “New Peptide-based antimicrobials for tackling drug resistance in bacteria: single-cell fluorescence imaging” (ACS Med Chem Lett, 2013)
Converted amounts (≈) assume the structure as drawn. *1 amine or outer side, *2 acyl side, *3 side chain or, on linkers, in order; H or OH if unused. Where a SMILES comes first, the peptide text is derived from it. The star is where a group is joined. X1 = c1ccc(CN(Cc2ccccc2)Cc2cccc(N*)c2)cc1; X2 = c1ccc(CN(Cc2ccccn2)Cc2cccc(N*)n2)nc1; Glutaryl = O=C(CCCC(=O)[*:2])[*:1]; OBn = c1ccc(CO*)cc1

Tests used:
Klebsiella aerogenes [1] = experiment: Drug uptake in multidrug-resistant Enterobacter aerogenes EA289 overexpressing AcrAB-tolC at 123 uM after 15 to 60 mins by DUV microspectrofluorimetric analysis; assay type: ADME, organism-based; conditions: in vivo
Klebsiella aerogenes [2] = experiment: Antibacterial activity against tolC-deficient Enterobacter aerogenes EA298 assessed as growth inhibition after 18 hrs by two-fold serial dilution method; assay type: functional; conditions: EA298, 18 h
How it was run: (§1)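 Strains were routinely grown at 37 °C in LB broth or on LB agar, with kanamycin 50 μg·mL–1 added for AG100A and EA298 (EA298 is the tolC derivative of clinical MDR isolate EA289). MICs were read in Mueller Hinton broth with 2-fold serial dilutions, using an inoculum of 2 × 10^5 cfu per 200 μL, scored after 18 h at 37 °C. Ciprofloxacin and fleroxacin served as reference antibiotics.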

Klebsiella aerogenes [3] = experiment: Antibacterial activity against multidrug-resistant Enterobacter aerogenes EA289 overexpressing AcrAB-tolC assessed as growth inhibition after 18 hrs by two-fold serial dilution method; assay type: functional; conditions: EA289, 18 h
How it was run: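 Inoculum 2 × 10^5 cfu in Mueller Hinton broth with 2-fold serial compound dilutions. MIC was scored after 18 h at 37 °C. Ciprofloxacin and fleroxacin served as internal reference antibiotics. Strains were routinely grown at 37 °C in LB.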

Escherichia coli [4] = experiment: Antibacterial activity against acrAB-deficient Escherichia coli AG100A assessed as growth inhibition after 18 hrs by two-fold serial dilution method; assay type: functional; how it was run: as §1
Escherichia coli [5] = experiment: Antibacterial activity against wild type Escherichia coli AG100 assessed as growth inhibition after 18 hrs by two-fold serial dilution method; assay type: functional; conditions: AG100, 18 h; how it was run: as §1

CN(C)c1cccc2c(S(=O)(=O)NCCCC[C@@H](NC(=O)CCCC(=O)Nc3cccc(CN(Cc4ccccc4)Cc4ccccc4)c3)C(=O)N[C@@H](CCCNC(=N)N)C(=O)N[C@@H](Cc3c[nH]c4ccccc34)C(=O)N[C@@H](CCCNC(=N)N)C(=O)N[C@@H](Cc3c[nH]c4ccccc34)C(=O)OCc3ccccc3)cccc12
Drug uptake (Klebsiella aerogenes [1]): Active

CC(=O)N[C@@H](CCCNC(=N)N)C(=O)N[C@@H](Cc1c[nH]c2ccccc12)C(=O)N[C@@H](CCCNC(=N)N)C(=O)N[C@@H](Cc1c[nH]c2ccccc12)C(=O)OCc1ccccc1 (Ac-RWRW-OBn)
MIC (Klebsiella aerogenes [2]): 64 µM (≈ 53.4 µg/mL) | MIC (Klebsiella aerogenes [3]): > 128 µM | MIC (Escherichia coli [4]): 16 µM (≈ 13.4 µg/mL) | MIC (Escherichia coli [5]): 64 µM (≈ 53.4 µg/mL)

N=C(N)NCCC[C@H](NC(=O)CCCC(=O)Nc1cccc(CN(Cc2ccccc2)Cc2ccccc2)c1)C(=O)N[C@@H](Cc1c[nH]c2ccccc12)C(=O)N[C@@H](CCCNC(=N)N)C(=O)N[C@@H](Cc1c[nH]c2ccccc12)C(=O)OCc1ccccc1 ({X1-Glutaryl}-RWRW-OBn)
MIC (Klebsiella aerogenes [2]): 64 µM (≈ 76.3 µg/mL) | MIC (Klebsiella aerogenes [3]): 64 µM (≈ 76.3 µg/mL) | MIC (Escherichia coli [4]): 64 µM (≈ 76.3 µg/mL) | MIC (Escherichia coli [5]): 64 µM (≈ 76.3 µg/mL)

N=C(N)NCCC[C@H](NC(=O)CCCC(=O)Nc1cccc(CN(Cc2ccccn2)Cc2ccccn2)n1)C(=O)N[C@@H](Cc1c[nH]c2ccccc12)C(=O)N[C@@H](CCCNC(=N)N)C(=O)N[C@@H](Cc1c[nH]c2ccccc12)C(=O)OCc1ccccc1 ({X2-Glutaryl}-RWRW-OBn)
MIC (Klebsiella aerogenes [2]): 8 µM (≈ 9.56 µg/mL) | MIC (Klebsiella aerogenes [3]): 16 µM (≈ 19.1 µg/mL) | MIC (Escherichia coli [4]): 8 µM (≈ 9.56 µg/mL) | MIC (Escherichia coli [5]): 32 µM (≈ 38.2 µg/mL)

N=C(N)NCCC[C@H](NC(=O)CCCC(=O)Nc1cccc(CN(Cc2ccccn2)Cc2ccccn2)n1)C(=O)N[C@@H](Cc1c[nH]c2ccccc12)C(=O)N[C@@H](CCCNC(=N)N)C(=O)N[C@@H](Cc1c[nH]c2ccccc12)C(=O)N[C@@H](CCCNC(=N)N)C(=O)N[C@@H](Cc1c[nH]c2ccccc12)C(=O)OCc1ccccc1 ({X2-Glutaryl}-RWRWRW-OBn)
MIC (Klebsiella aerogenes [2]): 8 µM (≈ 12.3 µg/mL) | MIC (Klebsiella aerogenes [3]): 16 µM (≈ 24.6 µg/mL) | MIC (Escherichia coli [4]): 8 µM (≈ 12.3 µg/mL) | MIC (Escherichia coli [5]): 8 µM (≈ 12.3 µg/mL)

N=C(N)NCCC[C@H](NC(=O)[C@H](Cc1c[nH]c2ccccc12)NC(=O)CCCC(=O)Nc1cccc(CN(Cc2ccccn2)Cc2ccccn2)n1)C(=O)N[C@@H](Cc1c[nH]c2ccccc12)C(=O)N[C@@H](CCCNC(=N)N)C(=O)OCc1ccccc1 ({X2-Glutaryl}-WRWR-OBn)
MIC (Klebsiella aerogenes [2]): 4 µM (≈ 4.78 µg/mL) | MIC (Klebsiella aerogenes [3]): 8 µM (≈ 9.56 µg/mL) | MIC (Escherichia coli [4]): 8 µM (≈ 9.56 µg/mL) | MIC (Escherichia coli [5]): 16 µM (≈ 19.1 µg/mL)

N=C(N)NCCC[C@H](NC(=O)[C@H](Cc1c[nH]c2ccccc12)NC(=O)CCCC(=O)Nc1cccc(CN(Cc2ccccn2)Cc2ccccn2)n1)C(=O)N[C@@H](Cc1c[nH]c2ccccc12)C(=O)N[C@@H](CCCNC(=N)N)C(=O)N[C@@H](Cc1c[nH]c2ccccc12)C(=O)N[C@@H](CCCNC(=N)N)C(=O)OCc1ccccc1 ({X2-Glutaryl}-WRWRWR-OBn)
MIC (Klebsiella aerogenes [2]): 8 µM (≈ 12.3 µg/mL) | MIC (Klebsiella aerogenes [3]): 16 µM (≈ 24.6 µg/mL) | MIC (Escherichia coli [4]): 8 µM (≈ 12.3 µg/mL) | MIC (Escherichia coli [5]): 8 µM (≈ 12.3 µg/mL)

CCCCC[C@H](CC(=O)NO)C(=O)N[C@H](C(=O)N1CCC[C@H]1CO)C(C)C [ACTINONIN]
MIC (Klebsiella aerogenes [2]): 32 µM (≈ 12.3 µg/mL) | MIC (Klebsiella aerogenes [3]): > 128 µM | MIC (Escherichia coli [4]): 2 µM (≈ 0.771 µg/mL) | MIC (Escherichia coli [5]): > 128 µM

O=C(O)c1cn(C2CC2)c2cc(N3CCNCC3)c(F)cc2c1=O [CIPROFLOXACIN]
MIC (Klebsiella aerogenes [2]): 8 µM (≈ 2.65 µg/mL) | MIC (Klebsiella aerogenes [3]): 64 µM (≈ 21.2 µg/mL) | MIC (Escherichia coli [4]): 0.03 µM (≈ 0.00994 µg/mL) | MIC (Escherichia coli [5]): 0.125 µM (≈ 0.0414 µg/mL)

CN1CCN(c2c(F)cc3c(=O)c(C(=O)O)cn(CCF)c3c2F)CC1 [FLEROXACIN]
MIC (Klebsiella aerogenes [2]): 16 µM (≈ 5.91 µg/mL) | MIC (Klebsiella aerogenes [3]): > 128 µM | MIC (Escherichia coli [4]): 0.125 µM (≈ 0.0462 µg/mL) | MIC (Escherichia coli [5]): 0.5 µM (≈ 0.185 µg/mL)
